Reference: ChEMBL document CHEMBL5321201, “Investigation of morpholine isosters for the development of a potent, selective and metabolically stable mTOR kinase inhibitor” (Eur J Med Chem, 2023)

Assays:
[1] = Metabolic stability in human hepatocytes assessed as intrinsic clearance measured per million cells at 5 microM incubated upto 180 mins by LC/MS analysis; format: ADME, cell-based, Hepatocyte; conditions: read-out: CLH
Outline: (§1)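 Cryopreserved hepatocytes from the listed species, in suspension at 200,000 cells/well in Williams Medium E with 2 mM L-glutamine and 25 mM HEPES. Compound final 5 µM in 0.5% DMSO, sampled at 0, 15, 60, 90 and 180 min. ACN precipitation, LC-MS. Hepatocyte-free medium served as negative control and 7-ethoxycoumarin as reference; duplicates.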

[2] = Metabolic stability in Beagle dog hepatocytes assessed as intrinsic clearance measured per million cells at 5 microM incubated upto 180 mins by LC/MS analysis; format: ADME, cell-based, Canis lupus familiaris, Hepatocyte; conditions: read-out: CLH; outline: as §1
[3] = Metabolic stability in CD-1 mouse hepatocytes assessed as intrinsic clearance measured per million cells at 5 microM incubated upto 180 mins by LC/MS analysis; format: ADME, cell-based, Hepatocyte; conditions: read-out: CLH; outline: as §1
[4] = Metabolic stability in CD-1 mouse hepatocytes assessed as half life at 5 microM incubated upto 180 mins by LC/MS analysis; format: ADME, cell-based, Hepatocyte; outline: as §1
[5] = Metabolic stability in Sprague-Dawley rat hepatocytes assessed as half life at 5 microM incubated upto 180 mins by LC/MS analysis; format: ADME, cell-based, Hepatocyte; outline: as §1
[6] = Metabolic stability in Beagle dog hepatocytes assessed as half life at 5 microM incubated upto 180 mins by LC/MS analysis; format: ADME, cell-based, Canis lupus familiaris, Hepatocyte; outline: as §1
[7] = Metabolic stability in Sprague-Dawley rat hepatocytes assessed as intrinsic clearance measured per million cells at 5 microM incubated upto 180 mins by LC/MS analysis; format: ADME, cell-based, Hepatocyte; conditions: read-out: CLH; outline: as §1
[8] = Metabolic stability in human hepatocytes assessed as half life at 5 microM incubated upto 180 mins by LC/MS analysis; format: ADME, cell-based, Hepatocyte; outline: as §1
[9] = Metabolic stability in CD-1 mouse hepatocytes assessed as parent compound remaining at 5 uM measured after 3 hrs by LC-MS analysis; format: ADME, cell-based, Hepatocyte; conditions: read-out: Stability; outline: as §1
[10] = target: Phosphatidylinositol 4-kinase beta (Homo sapiens, UniProt Q9UBF8); test: Binding affinity to DNA-tagged P14kbeta (unknown origin) assessed as dissociation constant by quantitative PCR analysis
Sequence of Phosphatidylinositol 4-kinase beta (Q9UBF8 whole entry): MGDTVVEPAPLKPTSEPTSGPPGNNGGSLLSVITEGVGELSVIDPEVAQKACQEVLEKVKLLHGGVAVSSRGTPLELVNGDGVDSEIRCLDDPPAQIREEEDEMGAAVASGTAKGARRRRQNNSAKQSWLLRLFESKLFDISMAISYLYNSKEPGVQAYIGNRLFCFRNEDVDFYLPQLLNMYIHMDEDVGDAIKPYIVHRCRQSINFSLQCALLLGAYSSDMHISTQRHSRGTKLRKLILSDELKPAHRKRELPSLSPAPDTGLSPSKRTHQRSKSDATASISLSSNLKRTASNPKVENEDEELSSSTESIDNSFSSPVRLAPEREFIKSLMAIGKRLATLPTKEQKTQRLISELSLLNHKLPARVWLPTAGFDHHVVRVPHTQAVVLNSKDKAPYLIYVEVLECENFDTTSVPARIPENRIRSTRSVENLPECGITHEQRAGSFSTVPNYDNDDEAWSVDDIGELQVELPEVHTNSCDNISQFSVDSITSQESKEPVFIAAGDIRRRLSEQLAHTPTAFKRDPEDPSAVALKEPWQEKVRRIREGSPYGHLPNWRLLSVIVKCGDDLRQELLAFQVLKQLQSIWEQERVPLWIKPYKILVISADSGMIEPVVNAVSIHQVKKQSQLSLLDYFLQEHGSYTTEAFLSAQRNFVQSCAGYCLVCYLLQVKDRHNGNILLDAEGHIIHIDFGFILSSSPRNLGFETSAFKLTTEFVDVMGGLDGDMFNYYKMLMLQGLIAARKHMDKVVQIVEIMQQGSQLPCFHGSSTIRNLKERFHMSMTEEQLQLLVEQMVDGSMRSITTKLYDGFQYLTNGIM
Outline: (§2)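 Competition binding: DNA-tagged kinases on immobilized ligand competed with an 11-point 3-fold dilution starting at 30 µM. Bound kinase quantified by qPCR of DNA tags. Kd fitted with the Hill equation (slope −1); duplicate experiments, mean reported.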

[11] = target: Phosphatidylinositol 4,5-bisphosphate 3-kinase catalytic subunit beta isoform (Homo sapiens, UniProt P42338); test: Binding affinity to DNA-tagged P13kbeta (unknown origin) assessed as dissociation constant by quantitative PCR analysis; outline: as §2
Sequence of Phosphatidylinositol 4,5-bisphosphate 3-kinase catalytic subunit beta isoform (P42338 whole entry, canonical isoform): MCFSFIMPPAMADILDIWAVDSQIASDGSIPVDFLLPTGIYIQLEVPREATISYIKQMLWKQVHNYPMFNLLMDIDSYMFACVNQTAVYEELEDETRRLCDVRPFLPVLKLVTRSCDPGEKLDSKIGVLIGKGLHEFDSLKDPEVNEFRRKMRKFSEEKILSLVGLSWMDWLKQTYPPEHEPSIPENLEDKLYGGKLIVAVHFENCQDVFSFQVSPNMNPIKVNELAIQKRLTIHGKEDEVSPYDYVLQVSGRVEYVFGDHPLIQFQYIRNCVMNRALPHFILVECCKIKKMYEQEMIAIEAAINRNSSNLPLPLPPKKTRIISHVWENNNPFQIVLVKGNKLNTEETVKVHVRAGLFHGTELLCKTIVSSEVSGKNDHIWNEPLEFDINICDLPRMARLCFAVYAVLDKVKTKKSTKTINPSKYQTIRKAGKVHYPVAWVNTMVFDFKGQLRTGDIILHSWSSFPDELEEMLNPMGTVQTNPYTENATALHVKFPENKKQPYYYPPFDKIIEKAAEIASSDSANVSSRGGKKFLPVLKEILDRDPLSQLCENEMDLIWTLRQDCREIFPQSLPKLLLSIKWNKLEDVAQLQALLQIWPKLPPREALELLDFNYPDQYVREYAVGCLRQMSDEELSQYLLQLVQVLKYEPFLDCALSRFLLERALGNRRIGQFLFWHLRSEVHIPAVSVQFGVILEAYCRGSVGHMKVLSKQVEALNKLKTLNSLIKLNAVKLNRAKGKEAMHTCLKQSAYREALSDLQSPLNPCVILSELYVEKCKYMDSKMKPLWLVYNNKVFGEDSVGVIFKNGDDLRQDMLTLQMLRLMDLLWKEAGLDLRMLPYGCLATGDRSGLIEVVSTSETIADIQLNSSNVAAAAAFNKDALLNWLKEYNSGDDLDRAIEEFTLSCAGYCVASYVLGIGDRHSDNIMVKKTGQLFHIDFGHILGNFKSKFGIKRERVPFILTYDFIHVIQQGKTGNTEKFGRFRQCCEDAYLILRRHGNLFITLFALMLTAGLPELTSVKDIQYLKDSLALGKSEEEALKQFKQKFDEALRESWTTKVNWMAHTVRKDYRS

[12] = target: T1, Phosphatidylinositol 4,5-bisphosphate 3-kinase catalytic subunit delta isoform (Homo sapiens, UniProt O00329); test: Binding affinity to DNA-tagged P13kdelta (unknown origin) assessed as dissociation constant by quantitative PCR analysis; outline: as §2
T1 sequence (O00329 whole entry): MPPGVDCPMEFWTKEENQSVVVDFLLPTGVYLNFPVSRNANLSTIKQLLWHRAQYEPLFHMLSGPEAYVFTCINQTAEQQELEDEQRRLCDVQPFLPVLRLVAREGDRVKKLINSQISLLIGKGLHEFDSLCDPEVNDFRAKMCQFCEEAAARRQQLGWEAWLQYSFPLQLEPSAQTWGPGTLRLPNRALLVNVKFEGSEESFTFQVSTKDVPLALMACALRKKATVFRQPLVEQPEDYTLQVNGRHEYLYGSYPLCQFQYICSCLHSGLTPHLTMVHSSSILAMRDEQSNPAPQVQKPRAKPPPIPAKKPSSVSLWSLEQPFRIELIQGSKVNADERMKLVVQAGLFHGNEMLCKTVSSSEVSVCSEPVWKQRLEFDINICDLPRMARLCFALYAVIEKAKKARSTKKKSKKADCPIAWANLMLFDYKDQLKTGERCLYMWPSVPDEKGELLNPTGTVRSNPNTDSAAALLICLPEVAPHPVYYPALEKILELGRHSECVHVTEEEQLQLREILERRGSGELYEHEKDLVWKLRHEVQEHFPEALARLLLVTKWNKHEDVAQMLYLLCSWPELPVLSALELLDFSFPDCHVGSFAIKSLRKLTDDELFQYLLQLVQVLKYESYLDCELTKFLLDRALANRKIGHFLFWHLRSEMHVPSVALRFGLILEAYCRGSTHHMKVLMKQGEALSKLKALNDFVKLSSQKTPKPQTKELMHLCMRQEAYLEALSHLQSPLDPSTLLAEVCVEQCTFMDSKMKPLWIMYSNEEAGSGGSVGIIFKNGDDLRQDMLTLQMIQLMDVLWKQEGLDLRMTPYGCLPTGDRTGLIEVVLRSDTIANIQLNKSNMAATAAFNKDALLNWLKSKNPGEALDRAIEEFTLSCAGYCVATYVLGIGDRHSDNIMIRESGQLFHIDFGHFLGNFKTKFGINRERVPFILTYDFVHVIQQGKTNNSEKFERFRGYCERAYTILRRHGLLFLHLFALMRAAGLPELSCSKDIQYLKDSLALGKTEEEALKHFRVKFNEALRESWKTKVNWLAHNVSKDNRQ

[13] = Metabolic stability in Sprague-Dawley rat hepatocytes assessed as parent compound remaining at 5 uM measured after 3 hrs by LC-MS analysis; format: ADME, cell-based, Hepatocyte; conditions: read-out: Stability; outline: as §1
VL51 = test: cells; conditions: Homo sapiens, VL51, 72 h
CYP1A2 = target: T2, CYP1A2 (Homo sapiens, UniProt P05177); test: Stability of compound assessed as recombinant human CYP1A2-mediated drug metabolism by measuring compound remaining at 1 uM incubated for 60 mins by LC-MS analysis; format: ADME; conditions: read-out: Stability
T2 sequence (P05177 whole entry): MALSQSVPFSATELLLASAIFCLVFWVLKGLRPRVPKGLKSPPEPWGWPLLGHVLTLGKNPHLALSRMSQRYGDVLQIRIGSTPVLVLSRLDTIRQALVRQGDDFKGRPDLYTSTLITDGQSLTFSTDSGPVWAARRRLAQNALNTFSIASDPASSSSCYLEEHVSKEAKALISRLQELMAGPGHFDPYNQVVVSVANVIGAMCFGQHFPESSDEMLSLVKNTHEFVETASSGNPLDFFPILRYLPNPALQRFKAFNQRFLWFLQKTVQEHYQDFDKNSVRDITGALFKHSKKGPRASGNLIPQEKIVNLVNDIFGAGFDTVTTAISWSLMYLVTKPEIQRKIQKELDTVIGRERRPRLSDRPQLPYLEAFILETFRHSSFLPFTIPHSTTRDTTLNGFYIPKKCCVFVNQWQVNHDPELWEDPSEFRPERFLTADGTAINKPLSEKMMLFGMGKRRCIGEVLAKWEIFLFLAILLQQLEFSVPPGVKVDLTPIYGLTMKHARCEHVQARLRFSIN
Outline: (§3)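 Recombinant human CYP1A1 or CYP1A2 Supersomes at 25 pmol/mL, with compound at 1 µM (0.25% DMSO) and an NADP+-regenerating cofactor mix, at 37 °C. Reactions stopped with ACN plus internal standard at 0 and 60 min. Controls: melatonin for CYP1A1 and phenacetin for CYP1A2, plus no-cofactor negatives. Duplicates.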

cells [14] = conditions: Homo sapiens, Karpas-1718, 72 h
[15] = target: T3, Serine/threonine-protein kinase mTOR (Homo sapiens, UniProt P42345); test: Binding affinity to DNA-tagged mTOR (unknown origin) assessed as dissociation constant by quantitative PCR analysis; outline: as §2
cells [16] = conditions: Homo sapiens, SK-OV-3, 1 h
[17] = AUC (0 to 8 hrs) in Sprague-Dawley rat brain at 5 mg/kg, po administered as single dose and measured after 8 hrs by LC-MS analysis; format: ADME, organism-based; set-up: time 8 hrs, dose 5 mg/kg, route po; conditions: in vivo
Outline: (§4)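 Male Sprague Dawley rats given a single oral dose of 5 mg/kg (5 mL/kg) in 20% Captisol, pH adjusted to 3. Three rats per time point (30 min, 2, 4, 8 h); heart-puncture blood into lithium-heparin, plasma separated, brain collected. Samples precipitated with acetonitrile containing diazepam internal standard, then LC-MS quantification.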

[18] = target: T4, Phosphatidylinositol 4,5-bisphosphate 3-kinase catalytic subunit alpha isoform (Homo sapiens, UniProt P42336); test: Displacement of Alexa fluor 647-labeled kinase tracer 314 from recombinant N-terminal (His)6-tagged p110alpha (unknown origin) assessed as inhibition constant by TR-FRET based Lanthascreen kinase activity assay
T4 sequence (P42336 whole entry, the tested form may be a part, canonical isoform): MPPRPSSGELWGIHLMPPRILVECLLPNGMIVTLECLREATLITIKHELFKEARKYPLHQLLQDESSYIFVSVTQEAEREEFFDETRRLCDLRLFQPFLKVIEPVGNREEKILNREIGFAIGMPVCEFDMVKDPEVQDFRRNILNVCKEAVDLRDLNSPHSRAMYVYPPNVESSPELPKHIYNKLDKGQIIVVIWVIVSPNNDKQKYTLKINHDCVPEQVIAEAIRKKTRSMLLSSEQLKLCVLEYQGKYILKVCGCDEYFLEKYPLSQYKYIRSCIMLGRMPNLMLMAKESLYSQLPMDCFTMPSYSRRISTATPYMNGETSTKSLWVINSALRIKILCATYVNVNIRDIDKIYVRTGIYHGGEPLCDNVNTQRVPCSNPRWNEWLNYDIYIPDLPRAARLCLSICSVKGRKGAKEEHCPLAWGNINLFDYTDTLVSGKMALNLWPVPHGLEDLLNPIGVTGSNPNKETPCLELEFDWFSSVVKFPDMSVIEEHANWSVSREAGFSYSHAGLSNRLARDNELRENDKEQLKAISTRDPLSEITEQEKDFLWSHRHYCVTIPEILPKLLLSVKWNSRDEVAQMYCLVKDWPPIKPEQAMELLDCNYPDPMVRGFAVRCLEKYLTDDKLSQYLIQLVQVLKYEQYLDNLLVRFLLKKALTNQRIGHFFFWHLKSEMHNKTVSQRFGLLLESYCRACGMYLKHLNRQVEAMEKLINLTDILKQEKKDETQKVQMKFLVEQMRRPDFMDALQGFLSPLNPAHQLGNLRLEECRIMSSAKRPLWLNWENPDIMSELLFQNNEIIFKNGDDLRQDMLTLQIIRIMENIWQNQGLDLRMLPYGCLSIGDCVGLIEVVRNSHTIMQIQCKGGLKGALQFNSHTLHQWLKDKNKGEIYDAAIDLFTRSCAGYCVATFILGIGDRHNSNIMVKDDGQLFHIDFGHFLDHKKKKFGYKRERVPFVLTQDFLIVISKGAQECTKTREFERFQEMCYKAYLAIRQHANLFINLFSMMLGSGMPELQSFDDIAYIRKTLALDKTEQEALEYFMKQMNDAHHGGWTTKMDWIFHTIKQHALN

[19] = target: T3, Serine/threonine-protein kinase mTOR; test: Displacement of Alexa fluor 647-labeled kinase tracer 314 from N-terminal GST-fused truncated recombinant human mTOR (1360 to 2549 residues) assessed as inhibition constant by TR-FRET based Lanthascreen kinase activity assay
[20] = target: Phosphatidylinositol 3-kinase catalytic subunit type 3 (Homo sapiens, UniProt Q8NEB9); test: Binding affinity to DNA-tagged VPS34 (unknown origin) assessed as dissociation constant by quantitative PCR analysis; outline: as §2
Sequence of Phosphatidylinositol 3-kinase catalytic subunit type 3 (Q8NEB9 whole entry, canonical isoform): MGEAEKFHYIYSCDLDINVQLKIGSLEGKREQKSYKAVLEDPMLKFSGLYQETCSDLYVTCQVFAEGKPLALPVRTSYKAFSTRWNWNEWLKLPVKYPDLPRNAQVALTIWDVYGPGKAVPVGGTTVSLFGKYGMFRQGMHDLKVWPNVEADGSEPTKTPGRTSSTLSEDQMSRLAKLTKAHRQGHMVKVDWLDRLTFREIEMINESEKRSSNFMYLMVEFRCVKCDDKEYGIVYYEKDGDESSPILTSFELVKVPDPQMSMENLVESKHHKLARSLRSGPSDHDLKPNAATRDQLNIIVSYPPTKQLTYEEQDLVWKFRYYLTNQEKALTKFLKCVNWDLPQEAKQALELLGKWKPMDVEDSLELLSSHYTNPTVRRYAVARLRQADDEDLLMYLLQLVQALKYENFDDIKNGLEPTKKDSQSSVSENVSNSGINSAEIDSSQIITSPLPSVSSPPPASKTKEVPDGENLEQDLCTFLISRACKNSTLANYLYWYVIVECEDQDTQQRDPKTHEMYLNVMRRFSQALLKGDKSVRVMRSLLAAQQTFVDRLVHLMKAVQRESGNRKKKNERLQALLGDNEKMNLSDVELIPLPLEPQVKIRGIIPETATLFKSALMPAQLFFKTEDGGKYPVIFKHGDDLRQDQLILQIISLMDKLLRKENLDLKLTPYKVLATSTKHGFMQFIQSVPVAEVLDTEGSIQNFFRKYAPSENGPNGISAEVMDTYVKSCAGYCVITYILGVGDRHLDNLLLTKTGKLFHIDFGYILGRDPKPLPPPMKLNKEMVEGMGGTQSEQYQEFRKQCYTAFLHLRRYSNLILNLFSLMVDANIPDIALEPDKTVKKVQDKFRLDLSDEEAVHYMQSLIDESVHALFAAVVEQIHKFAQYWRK

[21] = target: Phosphatidylinositol 4,5-bisphosphate 3-kinase catalytic subunit gamma isoform (Homo sapiens, UniProt P48736); test: Binding affinity to DNA-tagged P13kgamma (unknown origin) assessed as dissociation constant by quantitative PCR analysis; outline: as §2
Sequence of Phosphatidylinositol 4,5-bisphosphate 3-kinase catalytic subunit gamma isoform (P48736 whole entry, canonical isoform): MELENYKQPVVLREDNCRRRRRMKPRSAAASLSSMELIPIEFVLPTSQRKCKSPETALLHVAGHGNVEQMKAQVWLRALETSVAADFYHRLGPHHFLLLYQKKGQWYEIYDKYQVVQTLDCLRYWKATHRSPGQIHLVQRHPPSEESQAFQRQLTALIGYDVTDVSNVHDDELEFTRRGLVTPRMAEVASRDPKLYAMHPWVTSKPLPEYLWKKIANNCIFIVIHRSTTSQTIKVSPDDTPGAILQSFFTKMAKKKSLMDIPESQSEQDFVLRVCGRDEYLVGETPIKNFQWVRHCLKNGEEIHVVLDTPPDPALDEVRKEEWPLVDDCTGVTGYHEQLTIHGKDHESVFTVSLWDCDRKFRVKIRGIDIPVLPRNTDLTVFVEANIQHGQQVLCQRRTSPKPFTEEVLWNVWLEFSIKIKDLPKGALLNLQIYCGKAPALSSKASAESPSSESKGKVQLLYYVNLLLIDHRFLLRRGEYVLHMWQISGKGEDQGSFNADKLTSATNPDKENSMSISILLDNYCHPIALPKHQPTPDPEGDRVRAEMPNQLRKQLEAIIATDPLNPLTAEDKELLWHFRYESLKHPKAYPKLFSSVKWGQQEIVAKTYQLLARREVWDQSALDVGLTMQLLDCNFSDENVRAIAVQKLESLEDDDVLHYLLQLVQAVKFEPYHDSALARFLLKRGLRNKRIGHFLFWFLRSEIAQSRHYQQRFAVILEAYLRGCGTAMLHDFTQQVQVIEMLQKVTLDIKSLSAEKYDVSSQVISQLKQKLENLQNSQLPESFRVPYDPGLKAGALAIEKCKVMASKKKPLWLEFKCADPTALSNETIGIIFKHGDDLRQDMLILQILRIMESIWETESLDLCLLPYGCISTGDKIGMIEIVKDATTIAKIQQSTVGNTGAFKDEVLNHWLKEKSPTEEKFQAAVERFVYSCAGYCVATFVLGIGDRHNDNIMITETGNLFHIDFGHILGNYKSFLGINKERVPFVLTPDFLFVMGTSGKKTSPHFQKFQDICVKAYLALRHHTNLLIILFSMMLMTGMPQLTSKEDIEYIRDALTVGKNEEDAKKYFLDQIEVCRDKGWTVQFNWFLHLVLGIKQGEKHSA

[22] = Toxicity in Sprague-Dawley rat assessed as increase in glucose concentration at 5 mg/kg, po measured upto 8 hrs by glucose colorimetric assay; format: organism-based; conditions: in vivo
Outline: (§5)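 Male SD rats dosed orally at 5 mg/kg in 20% Captisol, with vehicle controls. Plasma was taken by heart puncture at 30 min, 2, 4 and 8 h, three rats per point. Insulin was measured by rat/mouse insulin ELISA and glucose by colorimetric assay.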

cells [23] = conditions: Homo sapiens, SK-OV-3, 1 h; remark: listed apart in the source
[24] = AUC (0 to 8 hrs) in Sprague-Dawley rat plasma at 5 mg/kg, po administered as single dose and measured after 8 hrs by LC-MS analysis; format: ADME, organism-based; set-up: dose 5 mg/kg, time 8 hrs, route po; outline: as §4
[25] = target: T4, Phosphatidylinositol 4,5-bisphosphate 3-kinase catalytic subunit alpha isoform; test: Binding affinity to DNA-tagged P13kalpha (unknown origin) assessed as dissociation constant by quantitative PCR analysis; outline: as §2
cells [26] = conditions: Homo sapiens, SSK41, 72 h
[27] = Metabolic stability in human hepatocytes assessed as parent compound remaining at 5 uM measured after 3 hrs by LC-MS analysis; format: ADME, cell-based, Hepatocyte; conditions: read-out: Stability; outline: as §1
[28] = Metabolic stability in Beagle dog hepatocytes assessed as parent compound remaining at 5 uM measured after 3 hrs by LC-MS analysis; format: ADME, cell-based, Canis lupus familiaris, Hepatocyte; conditions: read-out: Stability; outline: as §1
CYP1A1 = target: T5, CYP1A1 (Homo sapiens, UniProt P04798); test: Stability of compound assessed as recombinant human CYP1A1-mediated drug metabolism by measuring compound remaining at 1 uM incubated for 60 mins by LC-MS analysis; format: ADME; conditions: read-out: Stability; outline: as §3
T5 sequence (P04798 whole entry): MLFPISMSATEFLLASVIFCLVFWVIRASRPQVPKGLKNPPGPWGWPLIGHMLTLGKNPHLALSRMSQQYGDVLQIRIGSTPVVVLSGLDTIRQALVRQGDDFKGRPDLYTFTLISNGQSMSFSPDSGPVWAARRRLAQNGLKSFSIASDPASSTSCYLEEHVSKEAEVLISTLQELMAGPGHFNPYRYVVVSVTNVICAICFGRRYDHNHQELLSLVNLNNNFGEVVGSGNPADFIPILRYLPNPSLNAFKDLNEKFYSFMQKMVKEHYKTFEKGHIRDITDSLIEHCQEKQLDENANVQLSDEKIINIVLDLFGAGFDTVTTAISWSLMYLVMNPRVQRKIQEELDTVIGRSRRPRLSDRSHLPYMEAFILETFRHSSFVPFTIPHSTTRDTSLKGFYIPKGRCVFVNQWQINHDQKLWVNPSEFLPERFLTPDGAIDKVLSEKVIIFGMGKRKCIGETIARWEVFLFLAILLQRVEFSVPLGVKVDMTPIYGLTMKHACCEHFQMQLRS

[29] = Toxicity in Sprague-Dawley rat assessed as increase in insulin concentration at 5 mg/kg, po measured upto 8 hrs by ELISA; format: organism-based; conditions: in vivo; outline: as §5

CCOc1ccc2ccc(=O)oc2c1
hepatocyte CLint at 5 µM [1]: 22 µL/min/1e6 cells
hepatocyte CLint at 5 µM [2]: 45 µL/min/1e6 cells
hepatocyte CLint at 5 µM [3]: 50 µL/min/1e6 cells
half-life at 5 µM [4]: 17 min
half-life at 5 µM [5]: 47 min
half-life at 5 µM [6]: 18 min
hepatocyte CLint at 5 µM [7]: 18 µL/min/1e6 cells
half-life at 5 µM [8]: 39 min

Nc1cc(C(F)F)c(-c2nc(C3CCOCC3)nc(N3C4CCC3COC4)n2)cn1
remaining at 3 h, 5 µM [9]: 74.5%
Kd [10]: > 30000 nM
Kd [11]: 6450 nM
Kd [12]: 15500 nM
remaining at 3 h, 5 µM [13]: 62.4%
IC50 (VL51): 311 nM
hepatocyte CLint at 5 µM [1]: 3.56 µL/min/1e6 cells
remaining at 1 h, 1 µM (CYP1A2): 84.2%
IC50 (cells [14]): 118 nM
Kd [15]: 5 nM
IC50 (cells [16]): 171 nM
AUC [17]: 2659 ng·h/g
Ki [18]: 1140 nM
Ki [19]: 22 nM
hepatocyte CLint at 5 µM [2]: 0.42 µL/min/1e6 cells
Kd [20]: 6100 nM
Kd [21]: 5600 nM
hepatocyte CLint at 5 µM [3]: 2.11 µL/min/1e6 cells
half-life at 5 µM [4]: > 180 min
Activity [22]: Non-Toxic
half-life at 5 µM [5]: > 180 min
IC50 (cells [23]): 85 nM
AUC(0-t) at 8 h [24]: 3760 ng·h/mL
half-life at 5 µM [6]: > 180 min
Kd [25]: 420 nM
IC50 (cells [26]): 369 nM
hepatocyte CLint at 5 µM [7]: 2.99 µL/min/1e6 cells
remaining at 3 h, 5 µM [27]: 59.9%
half-life at 5 µM [8]: > 180 min
remaining at 3 h, 5 µM [28]: 92.9%
remaining at 1 h, 1 µM (CYP1A1): 53.3%
Activity [29]: Non-Toxic

Nc1cc(C(F)F)c(-c2nc(C3=CCOCC3)nc(N3C4CCC3COC4)n2)cn1
IC50 (VL51): 150 nM
IC50 (cells [14]): 354 nM
IC50 (cells [16]): 199 nM
Ki [18]: 125 nM
Ki [19]: 16 nM
IC50 (cells [23]): 94 nM
IC50 (cells [26]): 195 nM
